In one series the test system is Escherichia coli CFT073. Kind of series: Inhibition of LspA in wild type Escherichia coli CFT073 assessed as inhibition of bacterial growth. The procedure, abridged: (§1)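 Read-out is the minimum inhibitory concentration, reported in µM.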
Series [1] is described as follows: Growth inhibition of Staphylococcus aureus USA300.
For another series, the system named is Escherichia coli. Put plainly: Inhibition of LspA in Escherichia coli CFT073imp4213 harboring outer membrane-permeable mutant assessed as inhibition of bacterial growth. The procedure, abridged:
as §1

≈ marks a conversion by molar mass, not a printed value. Starred links: 1 amine or outer side, 2 acyl side, 3 side chain; linkers in the order of their positions; H or OH if unused. Non-standard residues stand in square brackets, D forms with d. Residues, ends and D or L forms follow the SMILES beside them. *: point of attachment. X1 = CCCCCC[C@@H](OC[C@@H](C)N[*:1])[C@@H](C)C(=O)[*:2]; X16 = CCCC[C@@H](C(=O)[*:2])N(CCCC)CCN[*:1]; Gly(cHept) = N[C@H](C(=O)O)C1CCCCCC1; aThr = C[C@H](O)[C@H](N)C(=O)O; NMeL = CN[C@@H](CC(C)C)C(=O)O; Chg = N[C@H](C(=O)O)C1CCCCC1; NMeNva = CCC[C@H](NC)C(=O)O; Dap = NC[C@H](N)C(=O)O; X15 = O=C(O)CCCNCCC*

Consider `CCCCCC[C@H]1OC(=O)CNC(=O)[C@H]([C@H](C)O)NC(=O)[C@H](CN)NC(=O)[C@H](CCC(N)=O)NC(=O)[C@H](CC(C)C)N(C)C(=O)[C@@H]1C`, for which the MIC (with Escherichia coli CFT073; in series [1]; in the series with Escherichia coli) was more than 100 µM throughout.

Take `CCCC[C@H]1C(=O)N(C)[C@@H](CC(C)C)C(=O)N[C@@H](C2CCCCC2)C(=O)N[C@@H](CN)C(=O)N[C@@H]([C@H](C)O)C(=O)NCCN1CCCC` (cyclo([Chg][Dap][aThr][X16][NMeL])): the figures for the MIC (in the series on Escherichia coli CFT073; in series [1]; in the series on Escherichia coli) were 6.3 µM (≈ 4.2 µg/mL), 100 µM (≈ 66.6 µg/mL) and 0.1 µM (≈ 0.0666 µg/mL), respectively.

With `CCCCCCCCCC[C@H]1OC(=O)CNC(=O)[C@H]([C@H](C)O)NC(=O)[C@H](CO)NC(=O)[C@H]([C@@H](C)CC)NC(=O)[C@H](CC(C)C)N(C)C(=O)[C@@H]1C`, the MIC in the series on Escherichia coli CFT073 turned out to be 9.4 µM (≈ 6.69 µg/mL); in series [1], 25 µM (≈ 17.8 µg/mL); in the series with Escherichia coli, 0.016 µM (≈ 0.0114 µg/mL).

For `CCCCCCCCCC[C@H]1OC(=O)CNC(=O)[C@H]([C@H](C)O)NC(=O)[C@H](CNC(=N)N)NC(=O)[C@H]([C@@H](C)CC)NC(=O)[C@H](CC(C)C)N(C)C(=O)[C@@H]1C`, the values for the MIC (in the series with Escherichia coli CFT073; in series [1]; with Escherichia coli) were 50 µM (≈ 37.6 µg/mL), 13 µM (≈ 9.79 µg/mL) and 1.6 µM (≈ 1.2 µg/mL), respectively.

In the case of `CCCCCCCCCC[C@H]1OC(=O)CNC(=O)[C@H]([C@H](C)O)NC(=O)[C@H](C)NC(=O)[C@H]([C@@H](C)CC)NC(=O)[C@H](CC(C)C)N(C)C(=O)[C@@H]1C`, the MIC in the series with Escherichia coli CFT073 was 100 µM (≈ 69.6 µg/mL); in series [1], 25 µM (≈ 17.4 µg/mL); with Escherichia coli, 25 µM (≈ 17.4 µg/mL).

As to `CCCCCC[C@H]1OC(=O)CNC(=O)[C@H]([C@H](C)O)NC(=O)[C@H](CN)NC(=O)[C@H](Cc2ccccc2)NC(=O)[C@H](CC(C)C)N(C)C(=O)[C@@H]1C`, the MIC was 50 µM (≈ 34.4 µg/mL) in the series on Escherichia coli CFT073, more than 100 µM in series [1] and 0.8 µM (≈ 0.551 µg/mL) with Escherichia coli.

Regarding `CCCCCC[C@H]1OC[C@@H](C)NC(=O)[C@H](COCCCNCCCC(=O)O)NC(=O)[C@H](CN)NC(=O)[C@H](C2CCCCCC2)NC(=O)[C@H](CCC)N(C)C(=O)[C@@H]1C` (cyclo([Dap]S(X15)[X1][NMeNva][Gly(cHept)])), the MIC in the series on Escherichia coli CFT073 was 100 µM (≈ 81 µg/mL); in series [1], more than 100 µM; in the series with Escherichia coli it was 0.78 µM (≈ 0.632 µg/mL).

With `CCCCCC[C@H]1OC(=O)CNC(=O)[C@H]([C@H](C)O)NC(=O)[C@H](CN)NC(=O)[C@H](c2ccccc2)NC(=O)[C@H](CC(C)C)N(C)C(=O)[C@@H]1C`, the MIC was 71 µM (≈ 47.9 µg/mL) with Escherichia coli CFT073, more than 100 µM in series [1] and 1.6 µM (≈ 1.08 µg/mL) in the series with Escherichia coli.

`CCCCCC[C@H]1OC(=O)CNC(=O)[C@H]([C@H](C)O)NC(=O)[C@H](CN)NC(=O)[C@H](C2CCCCC2)NC(=O)[C@H](CC)N(C)C(=O)[C@@H]1C`: the MIC is 8.8 µM (≈ 5.74 µg/mL) in the series with Escherichia coli CFT073, more than 100 µM in series [1] and 0.14 µM (≈ 0.0914 µg/mL) in the series on Escherichia coli.

`CCCCCC[C@H]1OC(=O)CNC(=O)[C@H]([C@H](C)O)NC(=O)[C@H](CN)NC(=O)[C@H](CC(C)C)NC(=O)[C@H](CC(C)C)N(C)C(=O)[C@@H]1C`: the values for the MIC (in the series on Escherichia coli CFT073; in series [1]; in the series with Escherichia coli) were 25 µM (≈ 16.4 µg/mL), more than 100 µM and 0.4 µM (≈ 0.262 µg/mL), respectively.

On to `CCCCCC[C@H]1OC(=O)CNC(=O)[C@H]([C@H](C)O)NC(=O)[C@H](CN)NC(=O)[C@H](C2CCCCC2)NC(=O)[C@H](CCC)N(C)C(=O)[C@@H]1C`, for which the MIC is 3.5 µM (≈ 2.33 µg/mL) with Escherichia coli CFT073, more than 100 µM in series [1] and 0.049 µM (≈ 0.0327 µg/mL) in the series with Escherichia coli.

With `CCC[C@H]1C(=O)N[C@@H](C2CCCCCC2)C(=O)N[C@@H](CN)C(=O)N[C@@H]([C@H](C)O)C(=O)NCC(=O)O[C@H](CC2CC3CCC2C3)[C@@H](C)C(=O)N1C` (stereo in doubt; 26), the MIC in the series with Escherichia coli CFT073 amounted to 0.97 µM (≈ 0.684 µg/mL); in the series with Escherichia coli, 0.041 µM (≈ 0.0289 µg/mL).

On to `CCC[C@H]1C(=O)N[C@@H](C2CCCCCC2)C(=O)N[C@@H](CN)C(=O)N[C@@H]([C@H](C)O)C(=O)NCC(=O)O[C@H](CC2CC3CCC2C3)[C@@H](C)C(=O)N1C` (stereo in doubt; 27), for which the MIC came out at 0.78 µM (≈ 0.55 µg/mL) in the series on Escherichia coli CFT073 and 0.009 µM (≈ 0.00634 µg/mL) in the series with Escherichia coli.
